The text below walks through data of ChEMBL document CHEMBL1129606, “Synthesis and bioevaluation of delta 7-5-desaturase inhibitors, an enzyme late in the biosynthesis of the fungal sterol ergosterol” (J Med Chem, 1996).

The term IC50 denotes the midpoint of a concentration-inhibition curve. High values mean weaker potency in that assay, low ones greater potency in that assay.

This assay addresses Delta(7)-sterol 5(6)-desaturase. Put plainly: Inhibition of 5-Desaturase involved in ergosterol biosynthesis. Further details: species or system Saccharomyces cerevisiae. An outline of the steps: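 Microsomal Δ7-sterol 5-desaturase from aerobically grown S. cerevisiae (37 °C, YPD). Cells bead-disrupted in 0.1 M Tris-HCl pH 7.4, 94500g pellet, desalted on Sephadex G-50. Incubated with Tween 20, FeCl3, NADPH and [5α,6α-3H]-7,22(E)-ergostadien-3β-ol with varied inhibitor, all else held constant. Alkali quench, EtOAc extraction, aqueous 3H2O scintillation-counted. IC50 from inverse velocity vs inhibitor concentration; mean of ≥2 experiments.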
In turn, `C[C@]12CC[C@H](O)C[C@]1(CO)CC=C1CCC12` (some centres not stated) displayed an IC50 of 112 µM.
Compound `C[C@]12CC[C@H](O)C[C@]1(C(N)=O)CC=C1CCC12` (some centres not stated) displayed an IC50 of 114 µM.
The compound `C[C@]12CC[C@H](O)C[C@]1(C=O)CC=C1CCC12` (some centres not stated) returned an IC50 of 116 µM.
`C[C@]12CC[C@H](O)C[C@]1(C(=O)O)CC=C1CCC12` (some centres not stated) gave an IC50 of 111 µM.
As for `C[C@]12CC[C@H](O)C[C@]1(C#N)CC=C1CCC12` (some centres not stated), the figure is 131 µM; as for `C[C@]12CC[C@H](O)C[C@]1(O)[C@H](O)C=C1CCC12` (some centres not stated), 96 µM; as for `C[C@]12CC[C@H](O)C[C@]1(O)[C@@H](O)C=C1CCC12` (some centres not stated), 149 µM.
`C[C@]12CC[C@H](O)C[C@]1(O)CC=C1CCC12` (some centres not stated) returned an IC50 of 148 µM.
As for `C[C@]12CC[C@H](O)C[C@]1(S)CC=C1CCC12` (some centres not stated), the figure is 80 µM; as for `C[C@]12CC[C@H](O)C[C@]1(/C=N/O)CC=C1CCC12` (some centres not stated), 136 µM; as for `C[C@]12CC[C@H](O)[C@H]3O[C@]31CC=C1CCC12` (some centres not stated), 66 µM.
As for `C[C@]12CC[C@H](O)C[C@@H]1[C@@H](O)C=C1CCC12` (some centres not stated), the IC50 came out at 47 µM.
